Experimental data taken from ChEMBL document CHEMBL1145782, “Systematic development of high affinity bis(ammonio)alkane-type allosteric enhancers of muscarinic ligand binding” (J Med Chem, 2003).

Columns and labels:
[1] = target: T1, Muscarinic acetylcholine receptor M2 (Sus scrofa) (UniProt P06199); assay: Binding affinity for [3H]NMS-occupied muscarinic acetylcholine receptor M2 from porcine heart ventricle.
T1 sequence (whole entry): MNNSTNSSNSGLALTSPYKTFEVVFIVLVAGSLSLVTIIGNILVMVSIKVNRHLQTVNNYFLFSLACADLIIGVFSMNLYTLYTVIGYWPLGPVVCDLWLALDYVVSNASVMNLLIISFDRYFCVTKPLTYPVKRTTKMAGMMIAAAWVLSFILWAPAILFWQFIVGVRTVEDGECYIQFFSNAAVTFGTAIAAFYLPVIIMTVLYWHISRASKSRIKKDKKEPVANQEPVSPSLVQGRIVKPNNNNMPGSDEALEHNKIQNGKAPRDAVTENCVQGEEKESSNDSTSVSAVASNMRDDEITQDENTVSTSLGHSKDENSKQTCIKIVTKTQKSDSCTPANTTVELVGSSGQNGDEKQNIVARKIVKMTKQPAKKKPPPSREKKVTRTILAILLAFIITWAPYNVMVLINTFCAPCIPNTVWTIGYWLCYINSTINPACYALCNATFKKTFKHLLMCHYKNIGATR
How it was run: (§1)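 Pig heart ventricle homogenates in 2.7 mM MgHPO4, 45 mM Tris-HCl, pH 7.3, 37 °C; [3H]NMS 0.20 nM with increasing test compound concentrations; incubation 180–530 min, calculated to reach equilibrium. Nonspecific binding with 1 μM atropine; bound label separated by rapid vacuum filtration onto glass filters and counted by liquid scintillation. Affinities for free and NMS-occupied receptor derived from binding curves.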

[2] = target: T1, Muscarinic acetylcholine receptor M2 (Sus scrofa); assay: Cooperativity factor pAlpha at porcine heart ventricle muscarinic acetylcholine receptor M2.; how it was run: as §1
[3] = target: T1, Muscarinic acetylcholine receptor M2 (Sus scrofa); assay: Tested for binding of [3H]N-methylscopolamine ([3H]NMS) at porcine heart ventricle muscarinic acetylcholine receptor M2 expressed as -logKa.; how it was run: as §1
[4] = target: T2, Muscarinic acetylcholine receptor M2 (Sus scrofa, UniProt P06199); assay: Effective concentration required to inhibit dissociation of [3H]NMS from porcine heart ventricles muscarinic acetylcholine receptor M2.
T2 sequence (P06199 whole entry): T1 sequence (whole entry)
How it was run: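 [3H]NMS dissociation in pig heart ventricle homogenates, Mg/Tris buffer pH 7.3, 37 °C. Membranes equilibrated 30 min with 0.2 nM [3H]NMS, then 1 μM atropine added alone or with various test compound concentrations. Either complete time courses over 120 min or two-point measurement (0 and 10 min); monoexponential apparent k-1 by nonlinear regression; filtration and scintillation counting.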

SMILES | p alphaKa [1] | pAlpha [2] | -logKa [3] | EC50 [4] [µM]
Cc1ccc2c(c1)C(=O)N(CCC[N+](C)(C)CCCCCC[N+](C)(C)CCCN1C(=O)c3cccc4cccc(c34)C1=O)C2=O | 7.79 | -0.22 | 8.01 | 0.0251
CC(C)(CN1C(=O)c2cccc3cccc(c23)C1=O)C[N+](C)(C)CCCCCC[N+](C)(C)CCCN1C(=O)c2cccc3cccc(c23)C1=O | 8.24 | 0.17 | 8.07 | 0.00776
C[N+](C)(CCCCCC[N+](C)(C)CCCN1C(=O)c2ccc(C(F)(F)F)cc2C1=O)CCCN1C(=O)c2ccc(C(F)(F)F)cc2C1=O | 6.15 | -0.22 | 6.37 | 0.447
Cc1ccc2c(c1)C(=O)N(CCC[N+](C)(C)CCCCCC[N+](C)(C)CCCN1C(=O)c3ccccc3C1=O)C2=O | 6.42 | -0.31 | 6.73 | 0.324
Cc1ccc2c(c1)C(=O)N(CCC[N+](C)(C)CCCCCC[N+](C)(C)CC(C)(C)CN1C(=O)c3ccc(C)cc3C1=O)C2=O | 7.44 | 0.03 | 7.41 | 0.0363
CC(C)(C)c1ccc2c(c1)C(=O)N(CCC[N+](C)(C)CCCCCC[N+](C)(C)CCCN1C(=O)c3ccc(C(C)(C)C)cc3C1=O)C2=O | 6.49 | -0.89 | 7.38 | 0.302
C[N+](C)(CCCCCC[N+](C)(C)CCCN1C(=O)c2cccc3cccc(c23)C1=O)CCCN1C(=O)c2cccc3cccc(c23)C1=O | 7.83 | -0.28 | 8.11 | 0.0138
CC(C)(CN1C(=O)c2ccccc2C1=O)C[N+](C)(C)CCCCCC[N+](C)(C)CCCN1C(=O)c2ccccc2C1=O | 6.86 | -0.04 | 6.9 | 0.135
Cc1ccc2c(c1)C(=O)N(CCC[N+](C)(C)CCCCCC[N+](C)(C)CC(C)(C)CN1C(=O)c3ccccc3C1=O)C2=O | 7.07 | -0.13 | 7.2 | 0.0708
C[N+](C)(CCCCCC[N+](C)(C)CCCN1C(=O)c2cc(Cl)c(Cl)cc2C1=O)CCCN1C(=O)c2ccccc2C1=O | 6.9 | -0.17 | 7.08 | 0.115
Cc1ccc2c(c1)C(=O)N(CC(C)(C)C[N+](C)(C)CCCCCC[N+](C)(C)CCCN1C(=O)c3cccc4cccc(c34)C1=O)C2=O | 7.44 | -0.04 | 7.48 | 0.0363
CC(C)(CN1C(=O)c2cccc3cccc(c23)C1=O)C[N+](C)(C)CCCCCC[N+](C)(C)CCCN1C(=O)c2ccccc2C1=O [NAPHMETHONIUM] | 8.66 | 0.37 | 8.29 | 0.00437
C[N+](C)(CCCCCC[N+](C)(C)CCCN1C(=O)c2cc(F)c(F)cc2C1=O)CCCN1C(=O)c2cc(F)c(F)cc2C1=O | 6.08 | -0.39 | 6.47 | 0.741
C[N+](C)(CCCCCC[N+](C)(C)CCCN1C(=O)C2C3c4ccccc4C(c4ccccc43)C2C1=O)CCCN1C(=O)c2ccccc2C1=O (stereo not given) | 6.56 | -1.21 | 7.78 | 0.204
Cc1ccc2c(c1)C(=O)N(CC(C)(C)C[N+](C)(C)CCCCCC[N+](C)(C)CC(C)(C)CN1C(=O)c3cccc4cccc(c34)C1=O)C2=O | 8.19 | 0.29 | 7.9 | 0.0141
CC(C)(CN1C(=O)c2cccc3cccc(c23)C1=O)C[N+](C)(C)CCCCCC[N+](C)(C)CC(C)(C)CN1C(=O)c2cccc3cccc(c23)C1=O | 8.04 | 0.53 | 7.51 | 0.00851
C[N+](C)(CCCCCC[N+](C)(C)CCCN1C(=O)C2C3c4ccccc4C(c4ccccc43)C2C1=O)CCCN1C(=O)C2C3c4ccccc4C(c4ccccc43)C2C1=O (stereo not given) | 6.74 | -1.38 | 8.12 | 0.398
CC(C)(CN1C(=O)c2ccccc2C1=O)C[N+](C)(C)CCCCCC[N+](C)(C)CCCN1C(=O)c2cccc3cccc(c23)C1=O | 7.28 | -0.005 | 7.28 | 0.0525

SMILES | p alphaKa [1] | pAlpha [2] | -logKa [3] | EC50 [4] [µM]
C[N+](C)(CCCCCC[N+](C)(C)CCCN1C(=O)c2nccnc2C1=O)CCCN1C(=O)c2nccnc2C1=O | 5 | -0.44 | 5.44 | 6.31
C[N+](C)(CCCCCC[N+](C)(C)CCCN1C(=O)c2ccc(C(F)(F)F)cc2C1=O)CCCN1C(=O)c2ccccc2C1=O | 6.12 | -0.21 | 6.32 | 0.501
CC(C)(C)c1ccc2c(c1)C(=O)N(CCC[N+](C)(C)CCCCCC[N+](C)(C)CCCN1C(=O)c3ccccc3C1=O)C2=O | 6.43 | -0.81 | 7.25 | 0.309
C[N+](C)(CCCCCC[N+](C)(C)CCCN1C(=O)c2cccc3cccc(c23)C1=O)CCCN1C(=O)c2ccccc2C1=O | 7.04 | -0.2 | 7.24 | 0.115
Cc1ccc2c(c1)C(=O)N(CC(C)(C)C[N+](C)(C)CCCCCC[N+](C)(C)CC(C)(C)CN1C(=O)c3ccc(C)cc3C1=O)C2=O | 7.38 | 0.17 | 7.21 | 0.0468
Cc1ccc2c(c1)C(=O)N(CCC[N+](C)(C)CCCCCC[N+](C)(C)CC(C)(C)CN1C(=O)c3cccc4cccc(c34)C1=O)C2=O | 8.23 | 0.32 | 7.9 | 0.00759
C[N+](C)(CCCCCC[N+](C)(C)CCCN1C(=O)c2cc(F)c(F)cc2C1=O)CCCN1C(=O)c2ccccc2C1=O | 6.31 | -0.37 | 6.68 | 0.457
CC(C)(CN1C(=O)c2ccccc2C1=O)C[N+](C)(C)CCCCCC[N+](C)(C)CC(C)(C)CN1C(=O)c2cccc3cccc(c23)C1=O | 7.97 | 0.56 | 7.41 | 0.0186
Cc1ccc2c(c1)C(=O)N(CCC[N+](C)(C)CCCCCC[N+](C)(C)CCCN1C(=O)c3ccc(C)cc3C1=O)C2=O | 6.75 | -0.33 | 7.08 | 0.17
C[N+](C)(CCCCCC[N+](C)(C)CCCN1C(=O)c2cc(Cl)c(Cl)cc2C1=O)CCCN1C(=O)c2cc(Cl)c(Cl)cc2C1=O | 6.57 | -0.29 | 6.83 | 0.229
C[N+](C)(CCCCCC[N+](C)(C)CCCN1C(=O)c2nccnc2C1=O)CCCN1C(=O)c2ccccc2C1=O | 5.66 | -0.59 | 6.25 | 1.62
CC(C)(CN1C(=O)c2ccccc2C1=O)C[N+](C)(C)CCCCCC[N+](C)(C)CC(C)(C)CN1C(=O)c2ccccc2C1=O | 6.87 | -0.21 | 7.08 | 0.178
Cc1ccc2c(c1)C(=O)N(CC(C)(C)C[N+](C)(C)CCCCCC[N+](C)(C)CC(C)(C)CN1C(=O)c3ccccc3C1=O)C2=O | 6.9 | 0.17 | 6.73 | 0.12
C[N+](C)(CCCCCC[N+](C)(C)CCCN1C(=O)c2ccccc2C1=O)CCCN1C(=O)c2ccccc2C1=O | 5.73 | -0.47 | 6.19 | 1.35
C[N+](C)(CCCCCC[N+](C)(C)CCCN1C(=O)c2cc3ccccc3cc2C1=O)CCCN1C(=O)c2cc3ccccc3cc2C1=O | 6.77 | -0.85 | 7.62 | 0.204
Cc1ccc2c(c1)C(=O)N(CC(C)(C)C[N+](C)(C)CCCCCC[N+](C)(C)CCCN1C(=O)c3ccccc3C1=O)C2=O | 7.45 | 0.19 | 7.26 | 0.055
C[N+](C)(CCCCCC[N+](C)(C)CCCN1C(=O)c2cc3ccccc3cc2C1=O)CCCN1C(=O)c2ccccc2C1=O | 6.8 | -0.47 | 7.27 | 0.145
